Results reported in ChEMBL document CHEMBL1811757, “Discovery of naturally occurring aurones that are potent allosteric inhibitors of hepatitis C virus RNA-dependent RNA polymerase” (J Med Chem, 2011).
Active and inactive are the calls of the source. The calls are words filed in the database; no cut-off is given here.

Assays:
[1] = Inhibition of HCV genotype 1b J4 N-terminal His-tagged NS5Bdelta21 polymerase expressed in Escherichia coli C41(DE3) assessed as amount of double-stranded RNA synthesis; design: species or system Hepatitis C virus isolate HC-J4
[2] = test system: Hepatitis C virus isolate HC-J4; test: Inhibition of HCV genotype 1b J4 N-terminal His-tagged NS5Bdelta21 polymerase expressed in Escherichia coli C41(DE3) assessed as amount of double-stranded RNA synthesis at 20 uM
[3] = test system: Huh-7; test: Cytotoxicity against human HuH7 cells up to 512 uM after 72 hrs by MTT assay; type: cell-based; settings: huh-7, 72 h
Summary of the method: (§1)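 Cells trypsinized in exponential growth and plated at 2000 (HuH7) or 1000 (HEK293) per well. Allowed to attach 96 h at 37°C, 5% CO2. Drug diluted in medium with 1% DMSO final, then 72 h at 37°C, 5% CO2. Viability read by MTT colorimetric assay.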

[4] = test system: HEK293; test: Cytotoxicity against human HEK293 cells up to 512 uM after 72 hrs by MTT assay; type: cell-based; settings: hek293, 72 h; summary of the method: as §1
[5] = test system: Hepatitis C virus; test: Antiviral activity against HCV JFH-1 assessed as inhibition of viral replication by cell based assay; type: functional, organism-based, Hepacivirus hominis
[6] = test system: Hepatitis C virus isolate HC-J4; test: Ratio of IC50 for HCV genotype 1b J4 NS5Bdelta21 polymerase P495L mutant to IC50 for HCV genotype 1b J4 wild type N-terminal His-tagged NS5Bdelta21 polymerase
Summary of the method: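 IC50 measured in cell-free poly U/ATP double-stranded RNA synthesis assay for purified His-tagged NS5BΔ21 P495L mutant and wild type, both prepared identically by Ni-NTA purification. Mutant IC50 divided by wild-type IC50 and reported as fold difference. A Thumb Pocket I benzimidazole inhibitor served as control.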

[7] = test system: RNA-directed RNA polymerase (Hepacivirus hominis), O39930 [H95Q]; test: Inhibition of HCV genotype 1b J4 NS5Bdelta21 polymerase H95Q mutant expressed in Escherichia coli C41(DE3) assessed as amount of double-stranded RNA synthesis; settings: Hepatitis C virus isolate HC-J4
Summary of the method: (§2)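 N-terminal His6-tagged NS5BΔ21 (C-terminal 21 residues removed) point mutants, made by site-directed mutagenesis, sequence-verified and purified like wild type: Ni-NTA affinity, imidazole elution, dialysis into Tris pH 7.5/sodium acetate/DTT/EDTA/10% glycerol. Cell-free assay quantifies double-stranded RNA synthesized on poly U homopolymeric template with ATP. IC50 determined per mutant.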

[8] = test system: RNA-directed RNA polymerase (Hepacivirus hominis), O39930 [C316Y]; test: Inhibition of HCV genotype 1b J4 NS5Bdelta21 polymerase C316Y mutant expressed in Escherichia coli C41(DE3) assessed as amount of double-stranded RNA synthesis; settings: Hepatitis C virus isolate HC-J4; summary of the method: as §2
[9] = test system: RNA-directed RNA polymerase (Hepacivirus hominis), O39930 [M423T]; test: Inhibition of HCV genotype 1b J4 NS5Bdelta21 polymerase M423T mutant expressed in Escherichia coli C41(DE3) assessed as amount of double-stranded RNA synthesis; settings: Hepatitis C virus isolate HC-J4; summary of the method: as §2
Chain of RNA-directed RNA polymerase (Hepacivirus hominis), O39930 [M423T] (O39930 entry or part of it M423T): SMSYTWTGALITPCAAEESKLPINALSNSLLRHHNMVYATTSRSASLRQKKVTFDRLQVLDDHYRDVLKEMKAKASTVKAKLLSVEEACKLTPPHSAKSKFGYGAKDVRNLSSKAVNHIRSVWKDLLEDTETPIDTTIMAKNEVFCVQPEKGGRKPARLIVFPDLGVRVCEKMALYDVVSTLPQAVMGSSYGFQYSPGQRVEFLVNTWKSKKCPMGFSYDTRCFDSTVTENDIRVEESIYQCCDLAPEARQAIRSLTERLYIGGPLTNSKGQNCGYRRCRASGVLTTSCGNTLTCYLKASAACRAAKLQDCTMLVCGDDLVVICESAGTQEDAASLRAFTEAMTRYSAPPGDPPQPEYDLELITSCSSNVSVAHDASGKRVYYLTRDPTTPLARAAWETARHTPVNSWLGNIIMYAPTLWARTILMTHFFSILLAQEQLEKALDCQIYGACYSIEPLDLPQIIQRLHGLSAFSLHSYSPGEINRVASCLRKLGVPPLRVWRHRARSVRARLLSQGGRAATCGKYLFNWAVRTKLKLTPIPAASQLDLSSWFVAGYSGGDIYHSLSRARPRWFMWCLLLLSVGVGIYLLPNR

Chain of RNA-directed RNA polymerase (Hepacivirus hominis), O39930 [C316Y] (O39930 entry or part of it C316Y): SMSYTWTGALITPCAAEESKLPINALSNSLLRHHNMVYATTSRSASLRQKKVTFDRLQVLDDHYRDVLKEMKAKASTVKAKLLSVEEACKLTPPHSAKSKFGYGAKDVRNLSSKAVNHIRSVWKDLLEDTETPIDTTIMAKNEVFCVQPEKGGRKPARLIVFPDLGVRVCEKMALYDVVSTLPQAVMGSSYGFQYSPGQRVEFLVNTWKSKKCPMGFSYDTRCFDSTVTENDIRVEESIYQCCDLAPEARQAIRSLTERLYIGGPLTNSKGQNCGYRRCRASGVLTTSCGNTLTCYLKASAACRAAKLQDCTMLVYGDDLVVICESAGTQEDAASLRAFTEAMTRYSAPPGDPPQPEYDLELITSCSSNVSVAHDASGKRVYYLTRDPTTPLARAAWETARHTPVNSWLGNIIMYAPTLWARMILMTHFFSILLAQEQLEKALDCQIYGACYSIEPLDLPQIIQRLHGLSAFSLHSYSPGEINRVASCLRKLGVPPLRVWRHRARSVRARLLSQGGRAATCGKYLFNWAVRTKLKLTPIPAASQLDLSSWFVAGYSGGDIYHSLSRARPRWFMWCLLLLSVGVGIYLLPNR
Chain of RNA-directed RNA polymerase (Hepacivirus hominis), O39930 [H95Q] (O39930 entry or part of it H95Q): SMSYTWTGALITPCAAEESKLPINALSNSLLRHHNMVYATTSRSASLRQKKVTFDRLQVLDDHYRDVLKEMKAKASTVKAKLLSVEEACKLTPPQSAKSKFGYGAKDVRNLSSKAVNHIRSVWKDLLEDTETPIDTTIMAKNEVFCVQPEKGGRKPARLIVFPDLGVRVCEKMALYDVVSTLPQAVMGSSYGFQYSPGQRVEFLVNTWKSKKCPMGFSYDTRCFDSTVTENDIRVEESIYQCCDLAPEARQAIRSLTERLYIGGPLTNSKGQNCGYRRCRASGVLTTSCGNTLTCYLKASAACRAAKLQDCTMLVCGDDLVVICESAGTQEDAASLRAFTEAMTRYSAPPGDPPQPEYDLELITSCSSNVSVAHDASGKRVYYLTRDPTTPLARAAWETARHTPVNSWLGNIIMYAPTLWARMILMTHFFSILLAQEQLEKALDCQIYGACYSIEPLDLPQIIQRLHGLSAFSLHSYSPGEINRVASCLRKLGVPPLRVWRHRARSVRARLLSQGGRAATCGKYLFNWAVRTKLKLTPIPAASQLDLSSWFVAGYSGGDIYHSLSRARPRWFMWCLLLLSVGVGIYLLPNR

IC50 [1] [µM] | inhibition [2] [%] | SMILES | Activity [3] | Activity [4] | IC50 [5] [µM] | Ratio IC50 [6] | inhibition [7] | inhibition [8] | inhibition [9]
> 20 | 74 | COc1cccc(/C=C2\Oc3cc(O)cc(O)c3C2=O)c1OC | Non-toxic | Non-toxic | – | – | – | – | –
3.1 | 78 | CC(C)c1ccc(/C=C2\Oc3cc(O)cc(O)c3C2=O)cc1 | Non-toxic | Non-toxic | – | – | – | – | –
> 20 | 37 | COc1cc(OC)c2c(c1)O/C(=C\c1ccc(O)cc1)C2=O | Non-toxic | Non-toxic | – | – | – | – | –
> 20 | 0.7 | COc1cc(OC)c2c(c1)O/C(=C\c1ccccc1O)C2=O | Non-toxic | Non-toxic | – | – | – | – | –
2.2 | 95 | CCCCn1cc(/C=C2\Oc3cc(O)cc(O)c3C2=O)c2ccccc21 | Non-toxic | Non-toxic | – | – | – | – | –
2.3 | 92 | O=C1/C(=C/c2ccc(C3CCCCC3)cc2)Oc2cc(O)cc(O)c21 | Non-toxic | Non-toxic | – | – | – | – | –
> 20 | 52 | COc1cc(OC)c(/C=C2\Oc3cccc(O)c3C2=O)c(OC)c1 | Non-toxic | Non-toxic | – | – | – | – | –
15.1 | 59 | O=C1/C(=C/c2ccccc2)Oc2cc(O)cc(O)c21 | Non-toxic | Non-toxic | – | – | – | – | –
> 20 | 2 | COc1cc(OC)c2c(c1)O/C(=C\c1ccc(C3CCCCC3)cc1)C2=O | Non-toxic | Non-toxic | – | – | – | – | –
3.6 | 79 | CCc1ccc(/C=C2\Oc3cc(O)cc(O)c3C2=O)cc1 | Non-toxic | Non-toxic | – | – | – | – | –
> 20 | 3 | O=C1/C(=C/c2ccc(C3CCCCC3)cc2)Oc2cc(OCc3ccccc3)cc(OCc3ccccc3)c21 | Non-toxic | Non-toxic | – | – | – | – | –
> 20 | 47 | COc1cccc(OC)c1/C=C1\Oc2cccc(O)c2C1=O | Non-toxic | Non-toxic | – | – | – | – | –
> 20 | 37 | O=C1/C(=C/c2cccc(O)c2)Oc2cccc(O)c21 | Non-toxic | Non-toxic | – | – | – | – | –
9.7 | 75 | COc1ccc(/C=C2\Oc3cccc(O)c3C2=O)c(OC)c1 | Non-toxic | Non-toxic | – | – | – | – | –
11.1 | 56 | O=C1/C(=C/c2ccccc2O)Oc2cccc(O)c21 | Non-toxic | Non-toxic | – | – | – | – | –
> 20 | 33 | O=C1/C(=C/c2ccccc2O)Oc2cc(O)cc(O)c21 | Non-toxic | Non-toxic | – | – | – | – | –
> 20 | 50 | COc1ccc(/C=C2\Oc3cc(O)cc(O)c3C2=O)c(OC)c1OC | Non-toxic | Non-toxic | – | – | – | – | –
> 20 | 3 | CCCCc1ccc(/C=C2\Oc3cc(OC)cc(OC)c3C2=O)cc1 | Non-toxic | Non-toxic | – | – | – | – | –
> 20 | 10 | O=C1/C(=C/c2cccc(O)c2)Oc2cc(O)ccc21 | Non-toxic | Non-toxic | – | – | – | – | –
9.7 | 61 | O=C1/C(=C/c2ccc(O)cc2)Oc2cc(O)cc(O)c21 | Non-toxic | Non-toxic | 40 | – | – | – | –
> 20 | 60.8 | CC(C)(C)c1ccc(/C=C2\Oc3cccc(O)c3C2=O)cc1 | Non-toxic | Non-toxic | – | – | – | – | –

IC50 [1] [µM] | inhibition [2] [%] | SMILES | Activity [3] | Activity [4] | IC50 [5] [µM] | Ratio IC50 [6] | inhibition [7] | inhibition [8] | inhibition [9]
> 20 | – | CCCCc1ccc(/C=C2\Oc3cc(F)cc(F)c3C2=O)cc1 | Non-toxic | Non-toxic | – | – | – | – | –
> 20 | 58 | O=C1/C(=C/c2ccccc2F)Oc2cccc(O)c21 | Non-toxic | Non-toxic | – | – | – | – | –
14.6 | 57 | O=C1/C(=C/c2ccccc2)Oc2cccc(O)c21 | Non-toxic | Non-toxic | – | – | – | – | –
> 20 | 29.9 | CC(C)c1ccc(/C=C2\Oc3cccc(O)c3C2=O)cc1 | Non-toxic | Non-toxic | – | – | – | – | –
> 20 | – | CCCCc1ccc(/C=C2\Oc3ccccc3C2=O)cc1 | Non-toxic | Non-toxic | – | – | – | – | –
2.5 | 93 | CCCCc1ccc(/C=C2\Oc3cc(O)cc(O)c3C2=O)cc1 | Non-toxic | Non-toxic | – | – | – | – | –
11.2 | 80 | O=C1/C(=C/c2ccc(F)cc2)Oc2cc(O)cc(O)c21 | Non-toxic | Non-toxic | – | – | – | – | –
> 20 | 14 | COc1cc(OC)c2c(c1)O/C(=C\c1ccc(C)cc1C)C2=O | Non-toxic | Non-toxic | – | – | – | – | –
> 20 | 35 | O=C1/C(=C/c2ccc(O)cc2)Oc2cc(O)ccc21 | Non-toxic | Non-toxic | – | – | – | – | –
5.4 | 85 | O=C1/C(=C/c2ccc(O)c(O)c2)Oc2cc(O)cc(O)c21 [AUREUSIDIN] | – | – | – | – | – | – | –
> 20 | 10 | O=C1/C(=C/c2ccc(F)cc2F)Oc2cccc(F)c21 | Non-toxic | Non-toxic | – | – | – | – | –
5.8 | 81 | O=C1/C(=C/c2ccc(O)cc2O)Oc2cc(O)cc(O)c21 | Non-toxic | Non-toxic | – | – | – | – | –
> 20 | 18 | O=C1/C(=C/c2ccccc2O)Oc2cc(O)ccc21 | Non-toxic | Non-toxic | – | – | – | – | –
11.4 | 66 | O=C1/C(=C/c2ccc(N3CCOCC3)cc2)Oc2cc(O)cc(O)c21 | Non-toxic | Non-toxic | – | – | – | – | –
> 20 | 42.7 | CCCCc1ccc(/C=C2\Oc3cccc(O)c3C2=O)cc1 | Non-toxic | Non-toxic | – | – | – | – | –
> 20 | 11 | COc1cc(OC)c2c(c1)O/C(=C\c1cccc(O)c1)C2=O | Non-toxic | Non-toxic | – | – | – | – | –
3.8 | 94 | CN1CCN(c2ccc(/C=C3\Oc4cccc(O)c4C3=O)cc2)CC1 | Non-toxic | Non-toxic | – | – | – | – | –
2.6 | 94 | O=C1/C(=C/c2ccc(O)cc2O)Oc2cccc(O)c21 | Non-toxic | Non-toxic | – | – | – | – | –
– | – | CC(=O)Nc1ccc(-c2ccc(Cl)cc2)c(COc2ccc(-c3nc4cc(C(=O)O)ccc4n3C3CCCCC3)cc2)c1 | – | – | – | 10 | – | – | –
5.8 | 64 | Cc1ccc(/C=C2\Oc3cccc(O)c3C2=O)c(C)c1 | Non-toxic | Non-toxic | – | – | – | – | –

SMILES | IC50 [1] [µM] | inhibition [2] [%] | Activity [3] | Activity [4] | IC50 [5] [µM] | Ratio IC50 [6] | inhibition [7] | inhibition [8] | inhibition [9]
O=C1/C(=C/c2ccc(O)cc2)Oc2cccc(O)c21 | 5.9 | 60 | Non-toxic | Non-toxic | 18 | 6 | Active | Active | Active
